Measured values reported in ChEMBL document CHEMBL1147050, “Small-molecule agonists for the glucagon-like peptide 1 receptor” (Proc Natl Acad Sci U S A, 2007).
Active and inactive are the calls of the source. The rule behind the calls is not given here.

Columns and labels:
[1] = species on record: Mus musculus; assay: Induction of 3 mM glucose-induced insulin release in CD1 wild type mouse pancreatic islets at 100 nM; type: functional
In short: (§1)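 Adult CD1 wild-type mouse islets were isolated by collagenase digestion, cultured overnight in RPMI 1640 with 10% newborn calf serum, and perifused the next day. Columns held 30 islets, run at 37 °C and 0.30 ml/min in pH 7.4 Hepes buffer with albumin. After 30 min basal perifusion at 3 mM glucose, glucose was 3 mM from 0–60 min, then 10 mM. Agent was present 10–70 min (final DMSO ≤0.1%). Three groups of 30 islets, mean ± SEM.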

[2] = species on record: Mus musculus; assay: Induction of 3 mM glucose-induced insulin release in CD1 wild type mouse pancreatic islets at 1000 nM; type: functional; in short: as §1
[3] = species on record: Mus musculus; assay: Induction of 10 mM glucose-induced insulin release in CD1 wild type mouse pancreatic islets at 1000 nM; type: functional
In short: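 Islets from adult CD1 mice isolated by collagenase and cultured overnight in RPMI 1640 with 10% newborn calf serum. Groups of 30 islets perifused at 37°C, 0.30 ml/min, in Hepes-bicarbonate buffer with albumin. Glucose 3 mM from 0–60 min, then 10 mM; compound added at 10 min and removed at 70 min. Final DMSO ≤0.1%. Three groups per condition.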

[4] = biological target: T1, Glucagon-like peptide 1 receptor (Homo sapiens, UniProt P43220); assay: Increase in [125I]GLP1 binding to human GLP1 receptor expressed in BHK cells; type: cell-based
T1 sequence (P43220 whole entry): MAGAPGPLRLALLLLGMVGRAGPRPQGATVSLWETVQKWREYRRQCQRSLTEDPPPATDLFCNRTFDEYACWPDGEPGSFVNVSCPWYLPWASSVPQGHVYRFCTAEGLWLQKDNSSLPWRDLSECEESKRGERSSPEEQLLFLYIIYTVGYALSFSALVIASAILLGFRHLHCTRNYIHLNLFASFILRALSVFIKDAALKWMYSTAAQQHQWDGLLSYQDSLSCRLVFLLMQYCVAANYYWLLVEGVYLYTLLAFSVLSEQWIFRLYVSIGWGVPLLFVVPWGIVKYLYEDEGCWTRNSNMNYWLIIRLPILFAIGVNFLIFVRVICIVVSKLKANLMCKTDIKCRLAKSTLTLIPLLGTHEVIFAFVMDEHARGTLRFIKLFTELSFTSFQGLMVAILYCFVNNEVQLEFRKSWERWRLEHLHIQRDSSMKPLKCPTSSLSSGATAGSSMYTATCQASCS
In short: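 BHK-cell plasma membranes expressing human GLP-1 receptor with 125I-GLP-1(7–36)amide tracer (50,000 cpm/well) in 25 mM Hepes, 0.1% BSA, pH 7.4; final DMSO 4.4%. Incubated 1 h at 37°C, then vacuum filtration and one wash. Nonspecific binding defined with 1 μM GLP-1; triplicates; curves fitted as one-site competition.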

[5] = system: Pancreas; assay: Induction of 10 mM glucose-induced insulin release in Sprague-Dawley rat pancreas at 10 uM; type: functional, tissue-based
In short: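 Pancreas from male SD rats perfused at 37°C with oxygenated Krebs Ringer containing 0.25% BSA, 4% Dextran T-70 and 2 mM calcium, total flow 1.9 ml/min. Compound (final DMSO 0.25%) given at t = 20–40 min with 10 mM glucose; insulin release followed; two to three experiments, mean ± SD.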

[6] = species on record: Mus musculus; assay: Induction of 10 mM glucose-induced insulin release in CD1 GLP1 receptor knockout mouse pancreatic islets at 100 nM; type: functional
[7] = biological target: T1, Glucagon-like peptide 1 receptor; assay: Agonist activity at human GLP1 receptor expressed in BHK cells assessed as cAMP accumulation; type: functional, cell-based
[8] = species on record: Mus musculus; assay: Induction of 10 mM glucose-induced insulin release in CD1 wild type mouse pancreatic islets at 100 nM; type: functional; in short: as §1
[9] = species on record: Mus musculus; assay: Induction of 10 mM glucose-induced insulin release in CD1 GLP1 receptor knockout mouse pancreatic islets at 1000 nM; type: functional
In short: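 Islets came from CD1 GLP-1 receptor knockout mice, isolated by collagenase and cultured overnight, then perifused at 37 °C, 0.30 ml/min, 30 islets per column. After 30 min at 3 mM glucose, glucose was 3 mM from 0–30 min, then 10 mM. Agents were present 10–60 min, with DMSO ≤0.1% and a 10 μM imidazoline control. Three groups of 30 islets, mean ± SEM.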

[10] = biological target: T2, Glucagon-like peptide 2 receptor (Homo sapiens) (UniProt O95838); assay: Agonist activity at human GLP2 receptor expressed in BHK cells assessed as cAMP accumulation; type: functional, cell-based
T2 sequence (whole entry): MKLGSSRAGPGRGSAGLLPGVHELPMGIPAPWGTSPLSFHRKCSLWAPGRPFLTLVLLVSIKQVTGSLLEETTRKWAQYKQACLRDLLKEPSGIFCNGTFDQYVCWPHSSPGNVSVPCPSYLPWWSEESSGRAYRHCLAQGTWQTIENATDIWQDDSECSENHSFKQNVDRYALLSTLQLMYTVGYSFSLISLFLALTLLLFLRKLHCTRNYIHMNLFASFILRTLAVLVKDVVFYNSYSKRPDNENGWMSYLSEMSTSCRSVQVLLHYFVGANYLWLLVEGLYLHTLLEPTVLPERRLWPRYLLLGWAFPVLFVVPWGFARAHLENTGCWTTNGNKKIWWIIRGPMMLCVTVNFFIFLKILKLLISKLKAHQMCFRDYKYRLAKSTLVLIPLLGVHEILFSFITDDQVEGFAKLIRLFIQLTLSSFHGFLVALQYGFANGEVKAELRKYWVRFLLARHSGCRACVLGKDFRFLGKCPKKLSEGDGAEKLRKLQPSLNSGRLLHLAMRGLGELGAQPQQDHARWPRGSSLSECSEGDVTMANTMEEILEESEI

[11] = biological target: Glucagon receptor (Homo sapiens) (UniProt P47871); assay: Agonist activity at human glucagon receptor expressed in BHK cells assessed as cAMP accumulation; type: functional, cell-based
Chain of Glucagon receptor (Homo sapiens) (P47871 whole entry): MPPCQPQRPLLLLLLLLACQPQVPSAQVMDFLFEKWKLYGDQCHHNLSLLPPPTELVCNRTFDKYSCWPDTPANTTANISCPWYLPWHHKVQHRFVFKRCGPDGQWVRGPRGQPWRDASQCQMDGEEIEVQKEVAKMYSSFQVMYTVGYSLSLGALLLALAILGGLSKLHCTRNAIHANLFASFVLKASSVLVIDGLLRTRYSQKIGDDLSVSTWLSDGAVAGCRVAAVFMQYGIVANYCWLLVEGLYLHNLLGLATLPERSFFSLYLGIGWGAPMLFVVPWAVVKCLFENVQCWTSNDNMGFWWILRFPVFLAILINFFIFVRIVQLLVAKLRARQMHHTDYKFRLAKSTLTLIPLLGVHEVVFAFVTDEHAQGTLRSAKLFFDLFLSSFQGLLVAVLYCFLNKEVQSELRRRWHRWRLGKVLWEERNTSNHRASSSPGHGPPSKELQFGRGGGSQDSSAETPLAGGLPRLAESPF

[12] = biological target: T3, Gastric inhibitory polypeptide receptor (Homo sapiens) (UniProt P48546); assay: Agonist activity at human GIP receptor expressed in BHK cells assessed as cAMP accumulation; type: functional, cell-based
T3 sequence (whole entry): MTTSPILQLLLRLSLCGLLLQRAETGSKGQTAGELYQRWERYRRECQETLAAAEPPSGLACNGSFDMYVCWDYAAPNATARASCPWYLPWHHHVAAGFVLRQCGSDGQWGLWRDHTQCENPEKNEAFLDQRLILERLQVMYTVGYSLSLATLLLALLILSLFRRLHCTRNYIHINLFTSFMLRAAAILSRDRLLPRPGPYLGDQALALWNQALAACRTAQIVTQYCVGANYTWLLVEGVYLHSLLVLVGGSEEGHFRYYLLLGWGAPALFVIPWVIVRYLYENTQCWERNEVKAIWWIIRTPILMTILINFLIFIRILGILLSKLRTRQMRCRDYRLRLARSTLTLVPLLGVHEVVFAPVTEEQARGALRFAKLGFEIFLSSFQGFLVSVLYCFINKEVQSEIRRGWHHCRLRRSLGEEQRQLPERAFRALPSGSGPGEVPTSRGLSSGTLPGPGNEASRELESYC

Row | Activity [4] | EC50 [7] [nM] | Activity [10] | Activity [11] | Activity [12] | SMILES | Activity [1] | Activity [2] | Activity [3] | Activity [5] | Activity [6] | Activity [8] | Activity [9]
1 | Active | 101 |  |  |  | CC(C)(C)Nc1nc2cc(Cl)c(Cl)cc2nc1S(C)(=O)=O | inactive | inactive | Active | Active | inactive | inactive | inactive
2 |  |  |  |  |  | CC[C@H](C)[C@H](NC(=O)[C@H](Cc1ccccc1)NC(=O)[C@H](CCC(=O)O)NC(=O)[C@H](CCCCN)NC(=O)[C@H](C)NC(=O)[C@H](C)NC(=O)[C@H](CCC(N)=O)NC(=O)CNC(=O)[C@H](CCC(=O)O)NC(=O)[C@H](CC(C)C)NC(=O)[C@H](Cc1ccc(O)cc1)NC(=O)[C@H](CO)NC(=O)[C@H](CO)NC(=O)[C@@H](NC(=O)[C@H](CC(=O)O)NC(=O)[C@H](CO)NC(=O)[C@@H](NC(=O)[C@H](Cc1ccccc1)NC(=O)[C@@H](NC(=O)CNC(=O)[C@H](CCC(=O)O)NC(=O)[C@H](C)NC(=O)[C@@H](N)Cc1c[nH]cn1)[C@@H](C)O)[C@@H](C)O)C(C)C)C(=O)N[C@@H](C)C(=O)N[C@@H](Cc1c[nH]c2ccccc12)C(=O)N[C@@H](CC(C)C)C(=O)N[C@H](C(=O)N[C@@H](CCCCN)C(=O)NCC(=O)N[C@@H](CCCN=C(N)N)C(=O)NCC(=O)O)C(C)C | inactive | inactive |  |  | inactive | Active | inactive
3 | Dose-dependent effect | 1400 | inactive | inactive | inactive | Cc1cnc(Sc2nc3cc(Cl)c(Cl)cc3nc2C(F)(F)F)s1 |  |  |  |  |  |  | 
